The Km is the substrate concentration at which the rate is half of its maximum. Usually AUC stands for concentration integrated over time. A low value points to low exposure. For orientation: Cmax means the maximum level reached in the sampled fluid or tissue. As usually defined, the half-life is the time in which the quantity being followed falls by half. Higher therefore signals slow decline.

In one data set the test system is aldehyde oxidase. Kind of data set: Activity of guinea pig cytosolic aldehyde oxidase. Particulars: cytosol (aldehyde oxidase).
A short description of data set [1]: AUC in Hartley guinea pig at 5 mg/kg, iv. Particulars: plasma. Also on record: dose 5 mg/kg, route intravenous. The format is ADME, organism-based, Cavia porcellus. The procedure, abridged: (§1)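 A 1:1 deuterio/proto mixture, ~10 mg/kg total (5 mg/kg per isotopic form), was given orally in water or as an IV bolus via the jugular vein in saline. Animals were male Hartley guinea pigs (325–350 g) or male Sprague-Dawley rats (250–300 g). Carotid blood was sampled from 10 min to 6 h, and plasma was analysed by LC-MS/MS MRM. AUC and t1/2 were calculated between the first and last measured points.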

A short description of data set [2]: Cmax in Sprague-Dawley rat at 5 mg/kg, po. The format is ADME, organism-based. Also on record: dose 5 mg/kg, route oral. As to conditions: in vivo. The essentials:
as §1

The nature of data set [3]: AUC in Sprague-Dawley rat at 5 mg/kg, po. In kind it is ADME, organism-based. Also on record: dose 5 mg/kg, route oral. Particulars: plasma. The procedure, abridged:
as §1

The nature of data set [4]: Cmax in Hartley guinea pig at 5 mg/kg, po. The format is ADME, organism-based, Cavia porcellus. Also on record: dose 5 mg/kg, route oral. As to conditions: in vivo. The essentials: as §1
Data set [5] is described as follows: AUC in Sprague-Dawley rat at 5 mg/kg, iv. In kind it is ADME, organism-based. Also on record: dose 5 mg/kg, route intravenous. As to conditions: plasma. The procedure, abridged:
as §1

A short description of data set [6]: AUC in Hartley guinea pig at 5 mg/kg, po. The format is ADME, organism-based, Cavia porcellus. Also on record: dose 5 mg/kg, route oral. As to conditions: plasma. The essentials:
as §1

A short description of data set [7]: Half life in Hartley guinea pig at 1 mg/kg, iv. The format is ADME, organism-based, Cavia porcellus. Particulars: in vivo. Also on record: dose 1 mg/kg, route intravenous. The essentials:
(§2)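 Male Hartley guinea pigs (325–350 g) or male Sprague-Dawley rats (250–300 g) received a 1:1 deuterio/proto mixture. Oral dose was ~5 mg/kg total (2.5 mg/kg per isotopomer) in water; IV bolus via the jugular vein was ~2 mg/kg total (1 mg/kg per isotopomer) in saline. Carotid blood was drawn between 10 min and 6 h, and plasma was assayed by LC-MS/MS. AUC and t1/2 cover only the first to last measured time points.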

Data set [8] can be described thus: AUC in Sprague-Dawley rat at 2.5 mg/kg, po. Also on record: dose 2.5 mg/kg, route oral. The format is ADME, organism-based. Particulars: plasma. The essentials:
as §2

The nature of data set [9]: Cmax in Hartley guinea pig at 2.5 mg/kg, po. The format is ADME, organism-based, Cavia porcellus. Also on record: dose 2.5 mg/kg, route oral. Particulars: in vivo. The essentials:
as §2

The nature of data set [10]: Cmax in Sprague-Dawley rat at 2.5 mg/kg, po. In kind it is ADME, organism-based. Also on record: dose 2.5 mg/kg, route oral. As to conditions: in vivo. The essentials: as §2
The nature of data set [11]: AUC in Hartley guinea pig at 2.5 mg/kg, po. In kind it is ADME, organism-based, Cavia porcellus. As to conditions: plasma. Also on record: dose 2.5 mg/kg, route oral. The essentials:
as §2

A short description of data set [12]: Half life in Hartley guinea pig at 2.5 mg/kg, po. In kind it is ADME, organism-based, Cavia porcellus. Also on record: dose 2.5 mg/kg, route oral. As to conditions: in vivo. The essentials:
as §2

Data set [13] in a line: Half life in Sprague-Dawley rat at 1 mg/kg, iv. Also on record: dose 1 mg/kg, route intravenous. Particulars: in vivo. In kind it is ADME, organism-based. The procedure, abridged:
as §2

Data set [14] is described as follows: Half life in Sprague-Dawley rat at 2.5 mg/kg, po. Particulars: in vivo. Also on record: dose 2.5 mg/kg, route oral. The format is ADME, organism-based. The procedure, abridged:
as §2

Data set [15] can be described thus: AUC in Hartley guinea pig at 1 mg/kg, iv. In kind it is ADME, organism-based, Cavia porcellus. Also on record: dose 1 mg/kg, route intravenous. As to conditions: plasma. The essentials:
as §2

Data set [16] can be described thus: AUC in Sprague-Dawley rat at 1 mg/kg, iv. The format is ADME, organism-based. Also on record: dose 1 mg/kg, route intravenous. As to conditions: plasma. The procedure, abridged:
as §2

On to `c1ccc2ncccc2c1` [QUINOLINE], for which the Km in the data set on aldehyde oxidase stood at 212 µM.
In the case of `CCNC(=O)OC1CCN(c2nncc3cc(OC)c(OC)cc23)CC1` [CARBAZERAN], the AUC in data set [1] amounted to 35.6 ng·h/mL; in data set [3], 1630 ng·h/mL; in [5] it was 509 ng·h/mL; in data set [6], 4.25 ng·h/mL. In addition, the values for the highest concentration (Cmax) in data set [2] and in [4] were 1150 ng/mL and 9.8 ng/mL, respectively.
As for `[2H]c1nnc(N2CCC(OC(=O)NCC)CC2)c2cc(OC)c(OC)cc12`, the exposure (AUC) came to 206 ng·h/mL in data set [1], 3720 ng·h/mL in data set [3], 1270 ng·h/mL in data set [5] and 96 ng·h/mL in data set [6]. Further, the figures for the Cmax in [2] and in data set [4] were 1770 ng/mL and 161 ng/mL, respectively.
For the compound `[2H]c1ccc2ccccc2n1`, in the data set on aldehyde oxidase, the Km amounted to 193 µM.
For `[2H]c1ccc2c(-n3ncc(C(=O)NC(=N)N)c3C3CC3)cccc2n1`, the half-life in data set [7] is 30 min; in [12], 30 min; in data set [13], 30 min; in [14], 18 min. The AUC in data set [8] was 12.7 ng·h/mL; in data set [11], 25.7 ng·h/mL; in [15], 40.7 ng·h/mL; in [16] it was 77.4 ng·h/mL. Also, the maximum concentration (Cmax) in data set [9] is 23.3 ng/mL; in data set [10] it was 18.4 ng/mL.
Consider `N=C(N)NC(=O)c1cnn(-c2cccc3ncccc23)c1C1CC1` [ZONIPORIDE], for which the half-life in data set [7] is 30 min; in data set [12] it was 30 min; in [13], 24 min; in data set [14], 18 min. Besides, the AUC was 19.7 ng·h/mL in [8], 22.2 ng·h/mL in data set [11], 23.2 ng·h/mL in data set [15] and 74.4 ng·h/mL in data set [16]. The values for the Cmax in data set [9] and in data set [10] were 26.5 ng/mL and 24.7 ng/mL, respectively.
